These results are taken from ChEMBL document CHEMBL1152725, “New potent imidazoisoquinolinone derivatives as anti-Trypanosoma cruzi agents: biological evaluation and structure-activity relationships” (Bioorg Med Chem, 2009).

Values after ≈ are worked out from the molar mass of the structure shown. Active and inactive are the calls of the source. The rule behind the calls is not given here. A value given as a limit tells only on which side of the number the result lay.

Usually IC50 stands for the concentration at which inhibition is half-maximal.

In data set [1] the test system is Trypanosoma brucei rhodesiense. Description: Antiparasitic activity against Trypanosoma brucei rhodesiense. In kind it is functional, organism-based.
The next data set relates to HeLa. Description: Cytotoxicity against human HeLa cells after 24 hrs by MTT assay. In kind it is cell-based. The method in brief: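 HeLa cells were kept in DMEM with 10% FBS, penicillin and streptomycin at 37 °C and 5% CO2. Cells were seeded, and after 48 h compound was added at 4, 20 or 100 µM for 24 h. After PBS washes, cells got MTT at 0.5 mg/mL final for 4 h at 37 °C. Formazan was dissolved in isopropanol/HCl and read at 570 nm after blank subtraction. Survival is % of control, with ≥3 repeats of four samples each.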

A further data set deals with DNA. Description: Binding affinity to calf thymus DNA at a DNA-drug molar ratio of 5:1 after 24 hrs by UV spectroscopy. The conditions noted are these: Bos taurus. In kind it is nucleic-acid assay. An outline of the steps: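 Calf thymus DNA was prepared in 10 mM Tris–HCl pH 7.4. Compound (2 × 10⁻⁵ M, from an ethanol stock diluted with water) was mixed 1:1 by volume with the DNA solution at a 5:1 DNA-drug ratio. The mixture was rotated slowly for 24 h. UV absorbance area at maximal absorbance was compared (a24/a0), where 1 means no affinity and 0 means fully bound.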

The nature of data set [2]: Selectivity index, ratio of IC50 for human HeLa cells to IC50 for Trypanosoma cruzi Tulahuen 2 epimastigotes. In kind it is toxicity, cell-based. The conditions noted are these: HeLa cells versus Trypanosoma cruzi Tulahuen 2 epimastigotes, read-out: Ratio IC50. An outline of the steps:
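Selectivity index is the HeLa IC50 divided by the IC50 against T. cruzi Tulahuen 2 epimastigotes (5-day growth assay).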

Another data set relates to Trypanosoma cruzi. Description: Antitrypanosomal activity against Trypanosoma cruzi Tulahuen 2 epimastigotes after 5 days. In kind it is functional, organism-based. The conditions noted are these: Tulahuen 2, 120 h. An outline of the steps: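 T. cruzi Tulahuen 2 epimastigotes were grown axenically at 28 °C in BHI-tryptose with 5% FCS. Stationary-phase (5-day) cells were inoculated at 1 × 10⁶ cells/mL, with DMSO ≤0.4% final. Cultures ran 5 days with or without compound, first as a 25 µM screen and then at increasing concentrations. IC50 is the concentration halving this ratio.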

For a further data set, the system named is L6. Nature of the data set: Cytotoxicity against rat L6 cells. In kind it is cell-based.
For data set [3], the system named is Onchocerca gutturosa. Nature of the data set: Antiparasitic activity against Onchocerca gutturosa assessed as inhibition of MTT formazan formation. In kind it is functional. More on the design: scale not given: the % may be the effect or the level left.
In data set [4] the test system is Onchocerca gutturosa. Nature of the data set: Antiparasitic activity against Onchocerca gutturosa assessed as reduction in motility after 120 hrs. In kind it is functional. Set-up: scale not given: the % may be the effect or the level left.
The subject of the next data set is Leishmania infantum. Description: Antiparasitic activity against Leishmania infantum. In kind it is functional, organism-based.
The next data set relates to Leishmania donovani. Description: Antiparasitic activity against Leishmania donovani. In kind it is functional, organism-based.
A further data set relates to Plasmodium falciparum. Description: Antiparasitic activity against Plasmodium falciparum K1. In kind it is functional, organism-based.

Take `Cc1ccc(C(=O)Nc2ccc(S(=O)(=O)O)c3cc(S(=O)(=O)O)cc(S(=O)(=O)O)c23)cc1NC(=O)c1cccc(NC(=O)Nc2cccc(C(=O)Nc3cc(C(=O)Nc4ccc(S(=O)(=O)O)c5cc(S(=O)(=O)O)cc(S(=O)(=O)O)c45)ccc3C)c2)c1` [SURAMIN]: in data set [1], the half-inhibitory concentration (IC50) is 0.13 µg/mL (≈ 0.1 µM).

For the molecule `Cc1ccc(NC(=S)c2c3n(c(=O)c4ccccc24)CCN3)cc1`, the values for the concentration for half-maximal inhibition (IC50) with HeLa and in the data set on Trypanosoma cruzi were > 100 µM and 1 µM, respectively. The Activity with DNA is 0.8. Also, the selectivity ratio in data set [2] is > 100.

Regarding `CC1CS(=O)(=O)CCN1/N=C/c1ccc([N+](=O)[O-])o1` (stereo not given) [NIFURTIMOX], the IC50 in the data set on HeLa came to 12 µM. Besides, in [2], the selectivity ratio is 1.5.

In the data set with L6, `CC/C(=C(\c1ccccc1)c1ccc(OCCN(C)C)cc1)c1ccccc1` [TAMOXIFEN] displayed an IC50 of 4.9 µg/mL (≈ 13.2 µM).

For `Cc1cccc(NC(=S)c2c3n(c(=O)c4ccccc24)CCN3)c1`, the IC50 in the data set with HeLa is > 52.5 µM; in the data set on Trypanosoma cruzi, 20 µM. In the data set with DNA, the Activity is 0.8.

For `COc1ccc(NC(=S)c2c3n(c(=O)c4ccccc24)CCN3)cc1`, the half-maximal inhibitory concentration (IC50) in the data set with HeLa amounted to 22 µM; in the data set with Trypanosoma cruzi, 12.3 µM. Moreover, the Activity in the data set on DNA amounted to 0.8. In data set [2], the selectivity ratio was found to be 1.7.

Take `O=c1c2ccccc2c(C(=S)Nc2ccccc2)c2n1CCN2`: the concentration for half-maximal inhibition (IC50) in the data set with HeLa was > 100 µM; in the data set on Trypanosoma cruzi, 3 µM. The Activity in the data set with DNA was found to be 0.8. In data set [2], the selectivity ratio was > 33.

Turning to `CN1CCN(C(=S)Nc2ccc(Nc3ccc([N+](=O)[O-])cc3)cc2)CC1` [AMOCARZINE], the Activity turned out to be 48.57% with Onchocerca gutturosa [3] and 85.71% in the data set on Onchocerca gutturosa [4].

For `CC(=O)N1CCn2c1c(C(=S)Nc1ccccc1)c1ccccc1c2=O`, the Activity in the data set with DNA was 0.8. Half-maximal inhibition in the data set on Trypanosoma cruzi (IC50) was put at 43 µM.

For `O=c1c2ccccc2cc2[nH]c3ccccc3n12`, the IC50 is > 100 µM in the data set on HeLa and > 25 µM in the data set with Trypanosoma cruzi. Also, in the data set with DNA, the Activity was 0.85.

Turning to `O=c1c2ccccc2cc2n1CCN2`, the 50% inhibitory concentration (IC50) in the data set with Leishmania infantum is > 20.7 µg/mL; with L6, > 100 µg/mL; in the data set with HeLa it was > 100 µM; in [1], 1.2 µg/mL (≈ 6.44 µM); with Plasmodium falciparum, > 10 µg/mL; in the data set on Trypanosoma cruzi, > 25 µM. Further, in the data set with Leishmania donovani, the result was inactive. The Activity amounted to 0% with Onchocerca gutturosa [3], 0.8 in the data set with DNA and 14.29% in the data set with Onchocerca gutturosa [4].

With `O=c1c2ccccc2c(C(=S)Nc2cccc3ccccc23)c2n1CCN2`, the Activity in the data set with DNA turned out to be 0.8. Also, in the data set on Trypanosoma cruzi, the half-maximal inhibitory concentration (IC50) turned out to be 25 µM.

Take `O=c1c2ccccc2c(C(=S)Nc2ccc(Cl)cc2)c2n1CCN2`: the IC50 with Leishmania infantum is > 22.7 µg/mL; in the data set on L6 it was > 22.8 µg/mL; with HeLa, > 90 µM; in data set [1], > 22.7 µg/mL; in the data set with Plasmodium falciparum, > 22.7 µg/mL; with Trypanosoma cruzi it was 0.5 µM. The result with Leishmania donovani was inactive. The Activity with DNA was 0.8. The selectivity ratio in [2] was > 180.

Turning to `O=c1c2ccccc2c(C(=S)Nc2ccccn2)c2n1CCN2`, the IC50 with HeLa is > 100 µM; in the data set on Trypanosoma cruzi, 30 µM. The Activity in the data set on DNA is 0.8.

In the case of `O=c1c2ccccc2c(C(=S)Nc2ccccc2)c2[nH]c3ccccc3n12`, the IC50 was > 19.5 µg/mL in the data set with Leishmania infantum; > 22.8 µg/mL with L6; 98 µM with HeLa; > 22.7 µg/mL in data set [1]; > 19.5 µg/mL with Plasmodium falciparum; 6.4 µM with Trypanosoma cruzi. Moreover, in the data set with Leishmania donovani, the result was inactive. Also, the Activity with DNA came out at 0.8. Moreover, the selectivity ratio in data set [2] is 15.

Turning to `O=c1c2ccccc2c(C(=S)NCc2ccc(Cl)cc2)c2n1CCN2`, the 50% inhibitory concentration (IC50) in the data set on HeLa is > 90 µM; in the data set with Trypanosoma cruzi it was 35 µM. In addition, the Activity with DNA was found to be 0.8.

As to `O=C(Nc1ccccc1)c1c2n(c(=O)c3ccccc13)CCN2`, the half-maximal inhibitory concentration (IC50) was > 19.5 µg/mL in the data set on Leishmania infantum; > 19.6 µg/mL in the data set with L6; > 100 µM with HeLa; > 19.5 µg/mL in [1]; > 19.5 µg/mL in the data set on Plasmodium falciparum; 30 µM with Trypanosoma cruzi. Further, the result in the data set on Leishmania donovani was inactive. In the data set on DNA, the Activity stood at 0.8.
